From ChEMBL document CHEMBL1687733, “Topoisomerase I gene mutations at F270 in the large subunit and N184 in the small subunit contribute to the resistance mechanism of the unicellular parasite Leishmania donovani towards 3,3'-diindolylmethane” (Antimicrob Agents Chemother, 2009)
Where a chain is given by its changes, count along the chain named. Active and inactive are the calls of the source.

Tests used:
Leishmania donovani [1] = experiment: Antimicrobial activity against wild type Leishmania donovani AG83 transfected with drug-resistant Leishmania donovani LdDR50 topoisomerase 1 F270L, N184S mutant in large subunit assessed as inhibition of parasite growth at 20 uM after 24 hrs by MTT assay; type: functional; conditions: AG83, 24 h
Method in brief: (§1)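 WT promastigotes transfected by electroporation with mutant large-subunit (pXG-HYG, hygromycin selection) and/or small-subunit (pXG-GFP2+, G418 selection) topoisomerase I genes. Grown with DIM 1–20 μM for 24 h; MTT read-out, growth as % of optical density of untreated WT parasites.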

Leishmania donovani [2] = experiment: Antimicrobial activity against wild type Leishmania donovani AG83 transfected with drug-resistant Leishmania donovani LdDR50 topoisomerase 1 K430N mutant in large subunit and N184S mutant in small subunit assessed as inhibition of parasite growth at 20 uM after 24 hrs by MTT assay; type: functional; conditions: AG83, 24 h; method in brief: as §1
Leishmania donovani [3] = experiment: Inhibition of recombinant drug-resistant Leishmania donovani LdDR50 topoisomerase 1b-mediated relaxation of supercoiled pBluescript SK(+) DNA at up to 50 uM after 30 mins using ethidium bromide staining
Method in brief: (§2)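 Reconstituted recombinant enzyme (30 fmol) with 90 fmol supercoiled pBluescript SK(+) DNA (3:1 DNA:enzyme), 30 min at 37°C with DIM (1–50 μM for fully mutant enzyme; 10 μM for single-site mutants); 4% DMSO vehicle control. Products on 1% agarose, ethidium bromide (0.5 μg/ml) stained; supercoiled monomer band quantified.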

[4] = tested on: T1, Leishmania donovani [F270L,K430N]; experiment: Inhibition of recombinant drug-resistant Leishmania donovani LdDR50 topoisomerase 1b wild type small subunit and large subunit F270L, K430N mutant-mediated relaxation of supercoiled pBluescript SK(+) DNA at up to 50 uM after 30 mins using ethidium bromide staining; method in brief: as §2
T1 sequence (whole entry): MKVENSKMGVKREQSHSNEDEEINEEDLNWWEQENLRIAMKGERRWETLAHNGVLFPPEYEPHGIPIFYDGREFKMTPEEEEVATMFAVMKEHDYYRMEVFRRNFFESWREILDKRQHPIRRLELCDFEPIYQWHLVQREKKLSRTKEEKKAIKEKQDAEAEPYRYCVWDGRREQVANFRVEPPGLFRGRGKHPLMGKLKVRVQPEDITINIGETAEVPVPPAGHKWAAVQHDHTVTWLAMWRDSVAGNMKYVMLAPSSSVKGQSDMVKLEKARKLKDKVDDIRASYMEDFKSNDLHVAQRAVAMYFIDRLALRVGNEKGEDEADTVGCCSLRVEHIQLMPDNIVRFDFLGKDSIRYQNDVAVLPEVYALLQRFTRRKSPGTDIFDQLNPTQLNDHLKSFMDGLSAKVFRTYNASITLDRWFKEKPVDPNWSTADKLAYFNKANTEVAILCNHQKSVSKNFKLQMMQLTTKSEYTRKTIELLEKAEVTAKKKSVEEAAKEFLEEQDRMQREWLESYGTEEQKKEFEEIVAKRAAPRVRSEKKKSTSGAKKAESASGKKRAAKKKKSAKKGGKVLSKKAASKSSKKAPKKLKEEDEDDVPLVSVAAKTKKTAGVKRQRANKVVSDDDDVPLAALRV

[5] = tested on: T2, DNA topoisomerase I (Leishmania donovani (strain BPK282A1)), E9BRC0 [F270L]; experiment: Effect on recombinant drug-resistant Leishmania donovani LdDR50 topoisomerase 1b large subunit F270L mutant-mediated cleavage of 25-mer duplex oligonucleotide at 20 uM after 30 mins by PAGE analysis
T2 sequence (whole entry): T1 sequence (whole entry) with N430K
Method in brief: (§3)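 5′-32P-labelled 25-mer duplex (10 nM) incubated with reconstituted mutant enzyme (0.2 μM, 20-fold molar excess) and DIM 5–20 μM for 30 min (Methods 37°C; legend 23°C). Stopped with SDS, trypsin-treated, resolved on 12% denaturing polyacrylamide-urea gel; cleaved 12-mer detected by autoradiography.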

[6] = tested on: T3, DNA topoisomerase type IB small subunit (Leishmania donovani (strain BPK282A1)), E9B7X3 [N184S]; experiment: Effect on recombinant drug-resistant Leishmania donovani LdDR50 topoisomerase 1b small subunit N184S mutant-mediated cleavage of 25-mer duplex oligonucleotide at 20 uM after 30 mins by PAGE analysis; method in brief: as §3
T3 sequence (whole entry): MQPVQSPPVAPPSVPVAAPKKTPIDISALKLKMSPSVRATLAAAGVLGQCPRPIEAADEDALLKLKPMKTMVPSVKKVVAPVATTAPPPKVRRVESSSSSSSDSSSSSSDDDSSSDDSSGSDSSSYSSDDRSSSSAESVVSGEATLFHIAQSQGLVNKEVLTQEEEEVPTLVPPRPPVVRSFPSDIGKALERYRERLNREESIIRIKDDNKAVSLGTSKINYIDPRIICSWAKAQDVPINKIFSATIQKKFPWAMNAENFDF

[7] = tested on: T2, DNA topoisomerase I (Leishmania donovani (strain BPK282A1)), E9BRC0 [F270L]; experiment: Inhibition of recombinant drug-resistant Leishmania donovani LdDR50 topoisomerase 1b large subunit F270L mutant-mediated religation of 14-mer/25-mer suicide DNA substrate at 20 uM […] by PAGE analysis
DNA topoisomerase I = DNA topoisomerase I (Leishmania donovani (strain BPK282A1), UniProt E9BRC0, F270L); experiment: Binding affinity to recombinant drug-resistant Leishmania donovani LdDR50 topoisomerase 1b large subunit F270L mutant after 24 hrs by equilibrium dialysis method
Method in brief: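 Recombinant His-tagged subunits expressed in E. coli BL21(DE3) pLysS, purified on Ni-NTA then phosphocellulose, reconstituted 1:1. Enzyme 200 μM with DIM 1–20 μM in 20 mM Tris-HCl pH 7.5, 50 mM NaCl, 10 mM MgCl2 for 30 min at 37°C, then dialysed (12–14 kDa cutoff) 24 h at 25°C. Free DIM measured by absorbance (ε 6.6 × 10^4 M−1); KD from saturation plot.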

Q: Which results are given for `c1ccc2c(Cc3c[nH]c4ccccc34)c[nH]c2c1` [ARUNDINE]?
A: inhibition at 20 µM (Leishmania donovani [1]): 31%; inhibition at 20 µM (Leishmania donovani [2]): 86%; inhibition (Leishmania donovani [3]): inactive; inhibition [4]: inactive; Activity [5]: inactive; Activity [6]: Active; inhibition [7]: inactive; Kd (DNA topoisomerase I): 530 µM
